Assay results from PMC6745243 (Bioorganic & medicinal chemistry letters, 2019).
Where “and” joins values, the source holds several entries; their conditions need not be identical. Identical values can stand only once. Like-named read-outs stand apart in the source and are kept apart here.

What was measured:
[1] = Human; ref Ghoshal, et al. Mol Metab. 2016; cited from earlier work
IP6K family = settings: cited from earlier work
[2] = Mouse; ref Ghoshal, et al. Mol Metab. 2016; cited from earlier work
Aqueous solubility = assay type: physicochemical
[3] = test system: 58 kinases (diversity panel); experiment: Off-target kinase diversity panel at Eurofins; assay type: biochemical; settings: 10μM, 58 kinases tested
How it was run: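 Kinase panel included metabolically important enzymes, among them GSK3β, AKT, mTOR and PI3K.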

IP6K2 = molecular target: T1, IP6K2 (Homo sapiens, UniProt Q9UHH9); experiment: ADP-Glo Max assay, purified IP6K2; assay type: biochemical; settings: IP6K2 over IP6K1
T1 sequence (Q9UHH9 1-426): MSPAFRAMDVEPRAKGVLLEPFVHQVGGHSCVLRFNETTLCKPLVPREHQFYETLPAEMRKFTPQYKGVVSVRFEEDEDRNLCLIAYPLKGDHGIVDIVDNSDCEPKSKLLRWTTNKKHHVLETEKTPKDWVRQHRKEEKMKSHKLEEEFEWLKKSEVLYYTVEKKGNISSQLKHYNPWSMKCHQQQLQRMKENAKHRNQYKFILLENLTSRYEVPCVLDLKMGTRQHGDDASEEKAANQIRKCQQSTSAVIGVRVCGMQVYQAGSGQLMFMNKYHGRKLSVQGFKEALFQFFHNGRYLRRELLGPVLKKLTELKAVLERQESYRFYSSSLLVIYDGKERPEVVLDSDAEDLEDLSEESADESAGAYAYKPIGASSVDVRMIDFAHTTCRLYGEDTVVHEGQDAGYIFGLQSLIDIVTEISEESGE

IP6K3 = molecular target: T2, IP6K3 (Homo sapiens, UniProt Q96PC2); experiment: ADP-Glo Max assay, purified IP6K3; assay type: biochemical; settings: IP6K3 over IP6K1
T2 sequence (Q96PC2 1-410): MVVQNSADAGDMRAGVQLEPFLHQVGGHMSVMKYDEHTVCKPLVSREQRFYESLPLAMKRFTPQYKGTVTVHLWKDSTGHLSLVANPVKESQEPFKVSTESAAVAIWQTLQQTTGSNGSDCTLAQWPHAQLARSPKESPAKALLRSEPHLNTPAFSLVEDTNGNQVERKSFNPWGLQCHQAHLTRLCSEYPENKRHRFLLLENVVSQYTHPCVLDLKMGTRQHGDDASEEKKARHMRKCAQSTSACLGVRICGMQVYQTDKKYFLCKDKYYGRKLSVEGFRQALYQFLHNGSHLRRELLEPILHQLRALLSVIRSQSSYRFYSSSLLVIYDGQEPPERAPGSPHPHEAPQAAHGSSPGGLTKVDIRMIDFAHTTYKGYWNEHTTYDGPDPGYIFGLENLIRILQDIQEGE

Structure (SMILES)	Microsome stability (t1/2) [1]	IP6K selectivity (IP6K family; between IP6K isoforms, ref Padmanabhan, et al. J Biol Chem 2009)	Potency against the IP6K family (IP6K family)	Microsome stability (t1/2) [2]	Solubility (Aqueous solubility; 2% DMSO)	Solubility (Aqueous solubility; aqueous buffers)	Number of kinases not significantly inhibited (inactive) [3] [kinases]	Number of kinases potently inhibited ([3]; 3 of RAF/MAPK pathway and casein kinase γ) [kinases]	Selectivity (Ki/Ki IP6K1) (IP6K2)	Selectivity (Ki/Ki IP6K1) (IP6K3) [fold]
O=[N+]([O-])c1ccc(CNc2nc(NCc3cccc(C(F)(F)F)c3)nc3[nH]cnc23)cc1 [Compound 1, N2-(m-trifluorobenzyl)-N6-(p-nitrobenzyl) purine]	Human 32 min ^**	Not selective ^*	low micromolar potency	Mouse 9 min ^**	Mostly insoluble in 2% DMSO	sparingly soluble				
COc1ccc2c(CCNc3nc(NCc4ccc(=O)[nH]c4)c4nc[nH]c4n3)c[nH]c2c1 [Compound 24]							54	4	~ 25 fold and 25 fold	~50
